The results in this text go back to ChEMBL document CHEMBL1649224, “Involvement of pmrAB and phoPQ in polymyxin B adaptation and inducible resistance in non-cystic fibrosis clinical isolates of Pseudomonas aeruginosa” (2009).

One may read the MIC as the least concentration at which growth counts as inhibited.

Experiment [1] relates to Pseudomonas aeruginosa. The experiment is described as follows: Antibacterial activity against Pseudomonas aeruginosa isolate 9BR by Etest. Type of experiment: functional.
Experiment [2] has as its system Pseudomonas aeruginosa. Briefly: Antibacterial activity against Pseudomonas aeruginosa isolate 19BR by Etest. Type of experiment: functional.
For experiment [3], the system named is Pseudomonas aeruginosa. The experiment is described as follows: Antibacterial activity against Pseudomonas aeruginosa isolate 213BR by Etest. The class given is functional.
Experiment [4] concerns Pseudomonas aeruginosa. The experiment is described as follows: Antibacterial activity against Pseudomonas aeruginosa isolate 9BR by Etest in presence of beta-lactamase inhibitor Tazobactam. The class given is functional.
The subject of experiment [5] is Pseudomonas aeruginosa. Briefly: Antibacterial activity against Pseudomonas aeruginosa isolate 19BR by Etest in presence of beta-lactamase inhibitor Tazobactam. The class given is functional.
The subject of experiment [6] is Pseudomonas aeruginosa. Briefly: Antibacterial activity against Pseudomonas aeruginosa isolate 213BR by Etest in presence of beta-lactamase inhibitor Tazobactam. The class given is functional.
For experiment [7], the system named is Pseudomonas aeruginosa. The experiment is described as follows: Antibacterial activity against Pseudomonas aeruginosa isolate 9BR assessed as lowest concentration at which no growth observed after 48 hrs by broth microdilution method. Type of experiment: functional, organism-based.
In experiment [8] the test system is Pseudomonas aeruginosa. Briefly: Antibacterial activity against Pseudomonas aeruginosa isolate 19BR assessed as lowest concentration at which no growth observed after 48 hrs by broth microdilution method. The class given is functional, organism-based. The method, boiled down: (§1)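 Broth microdilution per CLSI M7-A6/M100-S15 in cation-adjusted Mueller-Hinton broth, 37°C, 48 h; polymyxin B 0.03 to 32 μg/ml, triplicate runs per isolate. Liberal MIC read as the lowest-concentration well without visible growth; skipped wells (isolated no-growth wells below wells with growth) noted.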
(In general: Dilution methods test growth across graded concentrations, often in twofold steps.)

The test system of experiment [9] is Pseudomonas aeruginosa. The experiment is described as follows: Antibacterial activity against Pseudomonas aeruginosa isolate 213BR assessed as lowest concentration at which no growth observed after 48 hrs by broth microdilution method. Type of experiment: functional, organism-based. The procedure, abridged:
as §1

Experiment [10] deals with Pseudomonas aeruginosa. The experiment is described as follows: Antibacterial activity against Pseudomonas aeruginosa isolate 9BR assessed as growth after the skipped wells was observed after 48 hrs by broth microdilution method. Type of experiment: functional, organism-based.
Experiment [11] has as its system Pseudomonas aeruginosa. Briefly: Antimicrobial activity against Pseudomonas aeruginosa isolate 19BR assessed as inhibition of growth at 2 ug/ml after 24 hrs. Type of experiment: functional, organism-based. The method, boiled down: (§2)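 Growth curves run in triplicate: overnight cultures diluted 1:20 into cation-adjusted Mueller-Hinton broth with 0, 0.125 or 2 μg/ml polymyxin B; OD600 read every 20 min for 24 h.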

For experiment [12], the system named is Pseudomonas aeruginosa. Briefly: Antimicrobial activity against Pseudomonas aeruginosa isolate 213BR assessed as inhibition of growth at 2 ug/ml after 24 hrs. Type of experiment: functional, organism-based. The procedure, abridged:
as §2

Experiment [13] has as its system Pseudomonas aeruginosa. Briefly: Increase in arnB gene expression in compound-resistant Pseudomonas aeruginosa isolate 9BR by quantitative PCR analysis. The class given is functional, organism-based. The procedure, abridged:
(§3)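 Cells taken from MIC-plate wells at 0, 0.125 or 2 μg/ml polymyxin B, regrown in 10 ml CAMHB at the same level, shaken at 37°C to OD600 0.5. Total RNA (4 μg) reverse-transcribed; qPCR normalised to rpsL and expressed relative to PAO1 without polymyxin B. Triplicate cultures on separate days from individual MIC plates, each run at least in duplicate.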

Experiment [14] has as its system Pseudomonas aeruginosa. Briefly: Increase in PA4773 gene expression in compound-resistant Pseudomonas aeruginosa isolate 9BR by quantitative PCR analysis. Type of experiment: functional, organism-based. The method, boiled down: as §3
The test system of experiment [15] is Pseudomonas aeruginosa. The experiment is described as follows: Effect on phoQ gene expression in Pseudomonas aeruginosa PAO1 at 2 ug/ml by quantitative PCR analysis. The class given is functional, organism-based. The method, boiled down:
(§4)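 Cells from MIC plate wells regrown in cation-adjusted Mueller-Hinton broth with 0, 0.125 or 2 μg/ml polymyxin B at 37°C with shaking to OD600 0.5. Total RNA (4 μg) reverse-transcribed for qPCR of phoQ, arnB and PA4773, with rpsL as control. Expression is relative to untreated PAO1; triplicate biological repeats, each at least in duplicate.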

Experiment [16] concerns Pseudomonas aeruginosa. The experiment is described as follows: Effect on arnB gene expression in Pseudomonas aeruginosa PAO1 at 2 ug/ml by quantitative PCR analysis. The class given is functional, organism-based. The procedure, abridged:
as §4

Experiment [17] relates to Pseudomonas aeruginosa. Briefly: Effect on PA4773 gene expression in Pseudomonas aeruginosa PAO1 at 2 ug/ml by quantitative PCR analysis. The class given is functional, organism-based. The procedure, abridged:
as §4

Experiment [18] concerns Pseudomonas aeruginosa. Briefly: Increase in phoQ gene expression in Pseudomonas aeruginosa isolate 19BR at 2 ug/ml by quantitative PCR analysis. The class given is functional, organism-based. The procedure, abridged: as §4
The subject of experiment [19] is Pseudomonas aeruginosa. Briefly: Increase in arnB gene expression in Pseudomonas aeruginosa isolate 19BR at 2 ug/ml by quantitative PCR analysis. Type of experiment: functional, organism-based. The method, boiled down:
as §4

For experiment [20], the system named is Pseudomonas aeruginosa. The experiment is described as follows: Increase in PA4773 gene expression in Pseudomonas aeruginosa isolate 19BR at 2 ug/ml by quantitative PCR analysis. Type of experiment: functional, organism-based. The method, boiled down:
as §4

The test system of experiment [21] is Pseudomonas aeruginosa. Briefly: Increase in phoQ gene expression in Pseudomonas aeruginosa isolate 213BR at 2 ug/ml by quantitative PCR analysis. Type of experiment: functional, organism-based. The method, boiled down:
as §4

Experiment [22] has as its system Pseudomonas aeruginosa. Briefly: Increase in arnB gene expression in Pseudomonas aeruginosa isolate 213BR at 2 ug/ml by quantitative PCR analysis. Type of experiment: functional, organism-based. The method, boiled down:
as §4

Experiment [23] relates to Pseudomonas aeruginosa. Briefly: Increase in PA4773 gene expression in Pseudomonas aeruginosa isolate 213BR at 2 ug/ml by quantitative PCR analysis. Type of experiment: functional, organism-based. The procedure, abridged: as §4
The subject of experiment [24] is Pseudomonas aeruginosa. The experiment is described as follows: Antimicrobial activity against Pseudomonas aeruginosa PAO1 assessed as outer membrane permeabilization by fluorescence spectrophotometer using NPN fluorescent probe. The class given is functional, organism-based. The method, boiled down:
(§5)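 Cells grown in cation-adjusted Mueller-Hinton broth with 0, 0.125 or 2 μg/ml polymyxin B (preincubation), subcultured 1:100 to mid-log, washed, resuspended to OD600 0.5 in 5 mM HEPES pH 7.2 with 5 μM CCCP. NPN 10 μM final added for baseline. Polymyxin B then added at 0.25–64 μg/ml final; fluorescence ex 350/em 420 nm.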

Experiment [25] concerns Pseudomonas aeruginosa. Briefly: Antimicrobial activity against Pseudomonas aeruginosa isolate 19BR assessed as outer membrane permeabilization by fluorescence spectrophotometer using NPN fluorescent probe. The class given is functional, organism-based. The procedure, abridged:
as §5

Experiment [26] relates to Pseudomonas aeruginosa. Briefly: Antimicrobial activity against Pseudomonas aeruginosa isolate 9BR assessed as outer membrane permeabilization by fluorescence spectrophotometer using NPN fluorescent probe. Type of experiment: functional, organism-based. The procedure, abridged:
as §5

Experiment [27] relates to Pseudomonas aeruginosa. Briefly: Antimicrobial activity against Pseudomonas aeruginosa PAO1 assessed as outer membrane permeabilization at 4 ug/ml by fluorescence spectrophotometer using NPN fluorescent probe. Type of experiment: functional, organism-based. The method, boiled down:
as §5

Experiment [28] concerns Pseudomonas aeruginosa. Briefly: Antimicrobial activity against Pseudomonas aeruginosa isolate 9BR assessed as outer membrane permeabilization at => […] ug/ml by fluorescence spectrophotometer using NPN fluorescent probe. The class given is functional, organism-based.
In experiment [29] the test system is Pseudomonas aeruginosa. Briefly: Antimicrobial activity against Pseudomonas aeruginosa isolate 19BR assessed as outer membrane permeabilization at => 8 ug/ml by fluorescence spectrophotometer using NPN fluorescent probe. Type of experiment: functional, organism-based. The method, boiled down:
as §5

Experiment [30] concerns Pseudomonas aeruginosa. The experiment is described as follows: Antimicrobial activity against Pseudomonas aeruginosa PAO1 assessed as outer membrane permeabilization at 0.125 ug/ml by fluorescence spectrophotometer using NPN fluorescent probe. The class given is functional, organism-based. The method, boiled down: as §5
In experiment [31] the test system is Pseudomonas aeruginosa. Briefly: Antimicrobial activity against 2 ug/ml compound pretreated Pseudomonas aeruginosa isolate 9BR assessed as outer membrane permeabilization at 8 ug/ml by fluorescence spectrophotometer using NPN fluorescent probe. The class given is functional, organism-based. The method, boiled down: as §5
Experiment [32] concerns Pseudomonas aeruginosa. Briefly: Antimicrobial activity against 2 ug/ml compound pretreated Pseudomonas aeruginosa isolate 19BR assessed as outer membrane permeabilization at 8 ug/ml by fluorescence spectrophotometer using NPN fluorescent probe. The class given is functional, organism-based. The procedure, abridged: as §5
The subject of experiment [33] is Pseudomonas aeruginosa. Briefly: Antibacterial activity against Pseudomonas aeruginosa isolate 19BR assessed as growth after the skipped wells was observed after 48 hrs by broth microdilution method. The class given is functional, organism-based.
The subject of experiment [34] is Pseudomonas aeruginosa. Briefly: Antibacterial activity against Pseudomonas aeruginosa isolate 213BR assessed as growth after the skipped wells was observed after 48 hrs by broth microdilution method. The class given is functional, organism-based.
Experiment [35] deals with Pseudomonas aeruginosa. The experiment is described as follows: Antimicrobial activity against Pseudomonas aeruginosa isolate 9BR assessed as inhibition of growth at 0.25 ug/ml after 24 hrs. Type of experiment: functional, organism-based.

Calls of active or inactive are those of the source. The rule behind the calls is not given here.

`O=C(O)c1cn(C2CC2)c2cc(N3CCNCC3)c(F)cc2c1=O` [CIPROFLOXACIN]: the MIC in the experiment with Pseudomonas aeruginosa [1], in the experiment with Pseudomonas aeruginosa [2] and against Pseudomonas aeruginosa [3] was greater than 32 µg/mL in each case.
Regarding `CCN1CCN(C(=O)N[C@@H](C(=O)N[C@@H]2C(=O)N3[C@@H]2SC(C)(C)[C@@H]3C(=O)O)c2ccccc2)C(=O)C1=O` [PIPERACILLIN], the figures for the MIC in the experiment on Pseudomonas aeruginosa [4], in the experiment on Pseudomonas aeruginosa [5] and with Pseudomonas aeruginosa [6] were 96 µg/mL, 64 µg/mL and 96 µg/mL, respectively.
Turning to `CC(C)(O/N=C(\C(=O)N[C@@H]1C(=O)N2C(C(=O)[O-])=C(C[n+]3ccccc3)CS[C@H]12)c1csc(N)n1)C(=O)O` [CEFTAZIDIME], the minimum inhibitory concentration (MIC) with Pseudomonas aeruginosa [1], in the experiment on Pseudomonas aeruginosa [2] and against Pseudomonas aeruginosa [3] was greater than 256 µg/mL in each case.
On to `CO/N=C(\C(=O)N[C@@H]1C(=O)N2C(C(=O)[O-])=C(C[N+]3(C)CCCC3)CS[C@H]12)c1csc(N)n1` [CEFEPIME], for which the MIC against Pseudomonas aeruginosa [1], against Pseudomonas aeruginosa [2] and with Pseudomonas aeruginosa [3] was greater than 256 µg/mL throughout.
Take `C[C@@H](O)[C@H]1C(=O)N2C(C(=O)O)=C(S[C@@H]3CN[C@H](C(=O)N(C)C)C3)[C@H](C)[C@H]12` [MEROPENEM]: the minimum inhibitory concentration (MIC) with Pseudomonas aeruginosa [1], with Pseudomonas aeruginosa [2] and in the experiment with Pseudomonas aeruginosa [3] was greater than 32 µg/mL each time.
POLYMYXIN B: the minimal inhibitory concentration (MIC) in the experiment with Pseudomonas aeruginosa [7] came out at 64 µg/mL; in the experiment with Pseudomonas aeruginosa [8] it was 0.25 µg/mL; with Pseudomonas aeruginosa [9], 0.5 µg/mL; in the experiment on Pseudomonas aeruginosa [10] it was 64 µg/mL; in the experiment with Pseudomonas aeruginosa [33], 8 µg/mL; in the experiment with Pseudomonas aeruginosa [34], 8 µg/mL. Besides, the results for the MIC against Pseudomonas aeruginosa [1], in the experiment on Pseudomonas aeruginosa [2] and with Pseudomonas aeruginosa [3] were 4 µg/mL, 1.5 µg/mL and 1.5 µg/mL, respectively. The results for the TIME in the experiment on Pseudomonas aeruginosa [11] and with Pseudomonas aeruginosa [12] were 6 h and 4 h, respectively. Besides, the Activity entry in the experiment with Pseudomonas aeruginosa [13], with Pseudomonas aeruginosa [14], with Pseudomonas aeruginosa [24], in the experiment on Pseudomonas aeruginosa [25] and in the experiment with Pseudomonas aeruginosa [26] was “Dose-dependent effect” each time. Also, the outcome with Pseudomonas aeruginosa [15], in the experiment on Pseudomonas aeruginosa [16], in the experiment on Pseudomonas aeruginosa [17], with Pseudomonas aeruginosa [31] and in the experiment on Pseudomonas aeruginosa [32] was inactive. Moreover, the result in the experiment with Pseudomonas aeruginosa [18], in the experiment with Pseudomonas aeruginosa [19], in the experiment on Pseudomonas aeruginosa [20], in the experiment with Pseudomonas aeruginosa [21], in the experiment with Pseudomonas aeruginosa [22] and with Pseudomonas aeruginosa [23] was Active. Moreover, the result in the experiment on Pseudomonas aeruginosa [27], with Pseudomonas aeruginosa [28], in the experiment on Pseudomonas aeruginosa [29] and with Pseudomonas aeruginosa [30] was Active. Also, in the experiment with Pseudomonas aeruginosa [35], the inhibition entry was “inactive”.
Consider COLISTIN, for which the MIC in the experiment on Pseudomonas aeruginosa [7] is 32 µg/mL; in the experiment with Pseudomonas aeruginosa [8], 4 µg/mL; with Pseudomonas aeruginosa [9] it was 2 µg/mL; with Pseudomonas aeruginosa [10], 32 µg/mL; with Pseudomonas aeruginosa [33], 4 µg/mL; in the experiment with Pseudomonas aeruginosa [34], 32 µg/mL.
